Shown are actives, neighbours in structure and some others; about 2.2% of the full set was active somewhere.
MT stabilize HCS: microtubule stabilizers in HeLa cells; 200,000 tested, 0.83% active; HeLa tubulin immunostaining HCS, 24 h; share of cells brighter than vehicle mean+2SD; % tubulin-high responders, % at 10 µM;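 active = plate Z-score above 3 for both tubulin-high and condensed-nucleus cell shares, with cell loss under 80%, at 10 µM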;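 also: anti alpha tubulin signal scored within the nucleus-defined area of each cell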
BaF3 parental: parental Ba/F3 viability inhibition as JAK2V617F counter-screen; CellTiter-Glo ATP luminescence; inhibition, % at 5.6 µM; 220,000 tested, 1.1% active;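 active = inhibition above a per-campaign cutoff, the mean inhibition of all tested compounds plus 3 SD, cut at about 27% in these data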;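 also: 0% = DMSO wells and 100% = JAK Inhibitor I control wells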
IEC-6 tox: IEC-6 cytotoxicity, counter-screen for KLF5 inhibitors; luminescence viability; 290,000 tested, 0.78% active; inhibition, % at 5 µM; in the data active = inhibition above about 22%;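 also: 0% = plate median of test compound wells and 100% = cytotoxic reference compound wells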
bCat nuc transl: modulators of beta-catenin nuclear translocation. HeLa beta-catenin nuclear translocation, immunofluorescence imaging. nuclear translocation activity, % at 5 µM. 190,000 tested, 0.3% active. AID 1665;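 active = nuclear translocation activity above 50% at 5 µM, with a well cell count of 50 or more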;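 also: per-cell ratio of nuclear to cytoplasmic median beta-catenin stain intensity; plate controls were DMSO negative control for no effect and GSK-3 inhibitor IX positive control for full effect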
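System: HeLa cells, endogenous beta-catenin; compound dosing: 5 µM primary single dose, 0.1% DMSO, 0.02–20 µM confirmation series; incubation: 24 h compound exposure at 37°C, 5% CO2; signal: beta-catenin immunofluorescence imaging with DAPI; evaluation: % activation, nuclear-to-cytoplasmic median beta-catenin signal ratio per cell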
Ba/F3 V617F tox: loss of viability in JAK2V617F-driven Ba/F3 cells | Ba/F3 EpoR-JAK2V617F viability, ATP luminescence | inhibition, % at 5.6 µM | 220,000 tested, 1.1% active | AID 1446;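 active = inhibition above the campaign mean plus 3 SD over all tested compounds, cut at about 24% in these data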;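 also: cytokine-independent growth of Ba/F3 cells driven by EpoR plus mutant JAK2; 0% = DMSO-treated cells and 100% = JAK inhibitor I control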
APP 5UTR inh: APP translation inhibition; SH-SY5Y APP 5'UTR-luciferase reporter, luminescence; inhibition, % at 2 µM; 190,000 tested, 0.82% active; AID 1285;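 active = inhibition above a set limit, derived from the sample mean plus 3 SD, cut at about 45% in these data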
The depositor's hits bear a star; · = no result shown.

SMILES | MT stabilize HCS | BaF3 parental | IEC-6 tox | bCat nuc transl | Ba/F3 V617F tox | APP 5UTR inh
Cc1c(-c2ccc(Cl)cc2)oc(=O)c2c(N)n(-c3ccccc3)nc12 | 2 | -1 | -5 | 3 | -5 | 8
CC1=CC(=C2C=CC(=O)C=C2)C=C(C)N1C | · | 60* | -2 | 0 | 73* | ·
COc1cc(/C=N/NC(=O)Cc2ccc(Br)cc2)cc(OC)c1O | 3 | -1 | -2 | 1 | -5 | -12
Cc1nc2ccccc2n1/N=C/c1ccc([N+](=O)[O-])s1 | 10* | 3 | -1 | 5 | 0 | 24
Cc1ccc(NC(=O)OCc2cccs2)cc1 | · | · | 2 | · | · | ·
CCCCCn1c(=N)n(CC(O)COc2ccccc2OC)c2ccccc21 (centres undefined) | 3 | 28* | 8 | -2 | 18 | -1
Cc1ccc2c(CC(=O)NC3CCS(=O)(=O)C3)coc2c1C (centres undefined) | · | · | -4 | · | · | ·
O=C(CSc1ncnc2nc[nH]c12)c1ccc([N+](=O)[O-])cc1 | · | 23 | 15 | -2 | 36* | ·
CCN(CC)CCNC(=O)c1cc2c(=O)n(CC)c3ccccc3c2s1 | · | · | 18 | · | · | ·
CCC(C)NC(=O)C1(O)c2cc(Br)ccc2NC(=O)N1c1cccc(OC)c1 (centres undefined) | · | · | 7 | · | · | ·
OC(COc1ccccc1)CN1CCN(CC(O)COc2ccccc2)CC1 (centres undefined) | 5 | 7 | -2 | -2 | 4 | -4
CCn1c2ccccc2c2cc(NC(=O)c3cc(OC)cc(OC)c3)ccc21 | 9.6* | 6 | 10 | 11 | 1 | 95*
Clc1cccc(Nc2ncnc3ccc(Br)cc23)c1 | 2 | 6 | 30* | -2 | 4 | -8
O=C(Nc1ccc(-c2csc(-c3ccccc3)n2)cc1)c1ccccc1Cl | 17* | 6 | 2 | 0 | -3 | 0
COP(=O)(c1ccc(N(C)C)cc1)C(O)c1ccccc1 (centres undefined) | · | · | -5 | · | · | ·
Nn1c(Nc2ccccc2)nc2sc3c(c2c1=O)CCC3 | 5 | -1 | 22* | -4 | -4 | -34
O=C1C(c2cc(=O)c3ccccc3[nH]2)=C(O)c2ccccc21 | 2 | 6 | 0 | -2 | 1 | -144
CCCCOc1ccc(-c2nnn(CC(=O)NCc3ccco3)n2)cc1 | 39* | -1 | -3 | 24 | 6 | -7
CCCC[C@@H](CNC)NC[C@H](NCCCCC1CCCCC1)C(C)C | · | · | -4 | · | · | ·
COC(=O)c1ccccc1NC(=O)CN(c1ccc(OC)cc1)S(C)(=O)=O | 29* | 5 | -1 | 2 | 1 | -2
CN(C)c1ccc(C(=O)c2ccccc2)cc1 | 3 | 7 | 5 | -12 | 4 | -65
CCn1c2ccccc2c2cc(NC(=O)c3cccc([N+](=O)[O-])c3C)ccc21 | 14* | 0 | 5 | -2 | -2 | -20
Fc1ccc(Br)cc1C1C=C(c2ccc(Br)s2)Nc2ncnn21 (centres undefined) | 6 | 3 | 0 | 50* | 1 | 6
COc1ccc([N+](=O)[O-])cc1COc1cc(C)cc2oc(=O)cc(-c3ccccc3)c12 | 18* | -1 | -3 | -5 | -6 | 16
CCOc1ccc(/C=N/n2c(C3CCCCC3)n[nH]c2=S)cc1 | · | · | -6 | · | · | ·
SMILES | MT stabilize HCS | BaF3 parental | IEC-6 tox | bCat nuc transl | Ba/F3 V617F tox | APP 5UTR inh
CC(C)NC(=O)CCCN1C(=O)c2ccccc2Sc2ncccc21 | · | · | 2 | · | · | ·
CCc1nnc(NC(=O)CCN(c2cc(C)cc(C)c2)S(=O)(=O)c2ccc(Cl)cc2)s1 | 19* | 7 | 1 | 0 | 1 | 1
CC(C)(C)c1ccc(OCC(O)CN2CCN(C(=O)c3ccccc3)CC2)cc1 (centres undefined) | · | · | -4 | · | · | ·
CC(=O)Nc1ccc(S(=O)(=O)N2CCN(S(=O)(=O)c3ccc(NC(C)=O)cc3)CC2)cc1 | · | · | -3 | · | · | ·
CC(C)n1c(SCC(=O)NCc2ccco2)nnc1C1CC1 | · | · | 5 | · | · | ·
Cc1ccc(S(=O)(=O)/N=C2/C=C(Sc3ncn[nH]3)C(=O)c3ccccc32)c(C)c1 | 2 | 14 | 7 | -1 | 54* | 66*
Cc1ccc(C2N(C)C(=O)c3ccccc3N2C)cc1 (centres undefined) | · | · | 0 | · | · | ·
Cc1ccccc1CNc1ncnc2cc(Cl)ccc12 | · | · | 9 | · | · | ·
COc1ccccc1CN(C)C(=O)C(NC(=O)Cc1cccc2ccccc12)C(C)C (centres undefined) | · | · | -5 | · | · | ·
CCCCc1c(CCC)c(=N)c2ccccc2n1C | 3 | 68* | 0 | 0 | 76* | 7
Cc1ccccc1N/N=C/c1sc(=O)n(Cc2cccc(C(=O)O)c2)c1Cl | · | -2 | -2 | 0 | -3 | ·
Cc1csc(Nc2nc(N)c(C(=O)Nc3ccccc3)o2)n1 | · | · | 4 | · | · | ·
Cc1n(Cc2ccccc2)c2cc([N+](=O)[O-])ccc2[n+]1Cc1ccccc1 | · | · | -4 | · | · | ·
CCCCCNC(=O)N[C@H](C(=O)O)C(C)C | 5 | 90* | 4 | 7 | -5 | -4
CC1CCCCN1S(=O)(=O)c1ccc(S(=O)(=O)N(Cc2ccccc2)Cc2ccco2)cc1 (centres undefined) | 1 | 4 | 2 | -2 | -3 | 58*
CN(C)c1ccc(/C=C/c2cc[n+]([O-])cc2)cc1 | 6 | -1 | 0 | -6 | 0 | -49
Cc1c(C(=O)Nc2c(C)n(C)n(-c3ccccc3)c2=O)oc2ccc(Cl)cc12 | · | · | 3 | · | · | ·
Cc1cccc(-c2nnn3c2nc(NCCc2ccc(S(N)(=O)=O)cc2)c2ccccc23)c1 | 7 | 4 | -6 | -6 | 0 | -17
CC(=O)[C@@]1(O)C(C)CC2C3C=C(C)C4=Cc5c(cnn5-c5ccccc5)C[C@]4(C)C3C(O)C[C@@]21C (some centres undefined) | · | 0 | 27* | -5 | 9 | ·
Cc1cc(C)n2nc(/C(C#N)=C/c3ccccn3)c(C#N)c2n1 | 7 | 1 | -4 | 0 | 0 | 18
O=C(NNC(=O)C1CCN(c2ncccn2)CC1)c1ccc(Cl)cc1 | 2 | 90* | 6 | -2 | 5 | -23
CC(=O)c1ccc(OCC(O)CN2CCN(CC(O)COc3ccc(C(C)=O)cc3)CC2)cc1 (centres undefined) | 3 | -3 | 0 | -2 | -2 | -10
Cc1cccc(NS(=O)(=O)Cc2ccccc2)n1 | 4 | -5 | -4 | -1 | -2 | 75*
Cc1nn(-c2ccc(F)cc2)c(Cl)c1/C=C1\C(=O)Nc2ccccc21 | 22* | 5 | -2 | 1 | 1 | 21
